pIC50: −log10 of the molar value. Active and inactive are the calls of the source. The rule behind the calls is not given here.
Columns and labels:
A549 [1] = test: Induction of apoptosis in human A549 cells assessed as late apoptotic cells at 8 uM after 24 hrs by Annexin-V/PI staining based flow cytometry analysis (reference value: 5.69%); format: functional
Method in brief: (§1)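 A549 cells seeded overnight at 37 °C, 5% CO2, then exposed to 0, 2, 4, 8 or 12 µM for 24 h (dose series) or 8 µM for 0, 12, 24, 36 h (time series). Harvested, PBS-washed, stained with Annexin V-FITC and PI in binding buffer 15 min at room temperature in the dark, analysed by flow cytometry; three independent experiments.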

A549 [2] = test: Induction of apoptosis in human A549 cells assessed as early apoptotic cells at 12 uM after 24 hrs by Annexin-V/PI staining based flow cytometry analysis (reference value: 1.15%); format: functional
A549 [3] = test: Induction of apoptosis in human A549 cells assessed as high mitochondrial membrane potential at 4 uM after 12 hrs by JC-1 staining-based flow cytometric analysis (reference value: 90.6%); format: functional
Method in brief: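 JC-1 staining of A549 cells treated for 12 h. CCCP-treated wells, 20 min at 37 °C, served as positive control. Collected cells were incubated with JC-1 solution at 37 °C for 30 min, washed, and analysed by flow cytometry for the fraction with high ΔΨm and for PI-positive cells. Results are mean ± S.E.M. of three replicates.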

A549 [4] = test: Induction of apoptosis in human A549 cells assessed as necrotic cells after at 12 uM 24 hrs by Annexin-V/PI staining based flow cytometry analysis (reference value: 1.81%); format: functional; method in brief: as §1
A549 [5] = test: Induction of apoptosis in human A549 cells assessed as necrotic cells after at 8 uM 24 hrs by Annexin-V/PI staining based flow cytometry analysis (reference value: 2.98%); format: functional; method in brief: as §1
A549 [6] = test: Induction of apoptosis in human A549 cells assessed as necrotic cells after at 4 uM 24 hrs by Annexin-V/PI staining based flow cytometry analysis (reference value: 1.81%); format: functional; method in brief: as §1
A549 [7] = test: Induction of apoptosis in human A549 cells assessed as late apoptotic cells at 4 uM after 24 hrs by Annexin-V/PI staining based flow cytometry analysis (reference value: 5.69%); format: functional
A549 [8] = test: Induction of apoptosis in human A549 cells assessed as early apoptotic cells at 2 uM after 24 hrs by Annexin-V/PI staining based flow cytometry analysis (reference value: 1.15%); format: functional
[9] = target: T1, Epidermal growth factor receptor (Homo sapiens, UniProt P00533); test: Potency index, ratio of shi-konin IC50 to compound IC50 for inhibition of C-terminal His-tagged N-terminal GST-tagged human EGFR (668 to 1210 residues) expressed in baculovirus infected Sf9 cells after 30 mins in presence of gamma-[32p-ATP] binding assay
HeLa = test: Antiproliferative activity against human HeLa cells assessed as reduction in cell viability after 24 hrs by MTT assay; format: functional, cell-based
Method in brief: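 MTT colorimetric assay. Cells in log phase in medium with 10% FBS were seeded at 10⁴ cells/well and left overnight at 37 °C, 5% CO₂ to reattach. Compounds were added at 0.1, 1, 10 and 100 μM in 10% FBS for 24 h. IC50 reported as mean ± SD of three independent experiments.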

A549 [10] = test: Cell cycle arrest in human A549 cells assessed as accumulation at G2/M phase at 8 uM after 24 hrs by RNAse A/ PI staining based flow cytometric analysis (reference value: 9.47%); format: functional
Method in brief: (§2)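 A549 cells at 5.0×10^4 per well were grown 12 h at 37 °C. Treatment was 0, 2, 4 or 8 µM for 24 h, or 8 µM for 0, 12, 24 or 36 h. Cells were fixed in 70% ethanol at −20 °C for at least 12 h, then stained in PBS with 0.1 mg/mL RNase A and 5 µg/mL PI. At least 10,000 events per sample were collected by flow cytometry to give G0/G1, S and G2/M percentages.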

A549 [11] = test: Cell cycle arrest in human A549 cells assessed as accumulation at G1 phase at 2 uM after 24 hrs by RNAse A/ PI staining based flow cytometric analysis (reference value: 73.30%); format: functional; method in brief: as §2
A549 [12] = test: Induction of apoptosis in human A549 cells assessed as reduction in Bcl-2 expression at 2 to 8 uM after 24 hrs by Western blot analysis; format: functional, cell-based
Method in brief: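 A549 cells in 6-well plates were lysed in RIPA buffer with protease inhibitors on ice for 30 min and cleared at 4 °C. Protein was quantified by BCA, run on SDS-PAGE and transferred to PVDF. Membranes were blocked with milk, probed with primary antibody (1:1000) overnight at 4 °C, then secondary antibody (1:3000-1:5000) 1 h at RT. Detection by ECL; band densitometry normalised to GAPDH (β-actin also used). Three independent experiments.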

A549 [13] = test: Cell cycle arrest in human A549 cells assessed as accumulation at G2/M phase at 2 uM after 24 hrs by RNAse A/ PI staining based flow cytometric analysis (reference value: 9.47%); format: functional; method in brief: as §2
A549 [14] = test: Induction of apoptosis in human A549 cells assessed as caspase-9 cleavage expression at 2 to 8 uM after 24 hrs by Western blot analysis; format: functional, cell-based
Method in brief: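 Western blot of A549 cells treated for 24 h. Lysates in RIPA buffer were run on SDS-PAGE and transferred to PVDF. Primary antibody at 1:1000 overnight at 4 °C, secondary antibody at 1:3000-1:5000 for 1 h, ECL detection. Densitometry was normalised to GAPDH; mean ± S.E.M. from three independent experiments.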

A549 [15] = test: Induction of apoptosis in human A549 cells assessed as viable cells at 12 uM after 24 hrs by Annexin-V/PI staining based flow cytometry analysis (reference value: 91.4%); format: functional; conditions: A549, 24 h, read-out: Activity; method in brief: as §1
[16] = Toxicity in ip dosed Balb/c mouse xenografted with human A549 cells assessed as effect on body weight at 2 to 4 mg/kg, ip administered once every two days for 32 days and measured for every 2 days; format: organism-based; conditions: in vivo
Method in brief: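 Female BALB/c nude mice (5-6 weeks) received 6×10^6 A549 cells s.c. in the flank. After two weeks (tumours ~90 mm³) they were split into 5 groups (n = 8). Dosing was 2 or 4 mg/kg, dissolved in DMSO, i.p. once every two days for 16 doses; DMSO vehicle served as control. Body weight and tumour volume (L×S²/2) were recorded every two days; mice were killed at day 32.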

A549 [17] = test: Cell cycle arrest in human A549 cells assessed as downregulation of cyclin A expression at 2 to 8 uM by immunoblot analysis; format: functional, cell-based
Method in brief: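 A549 lysates in RIPA buffer with protease inhibitors were run on SDS-PAGE and blotted to PVDF. Membranes were probed overnight at 4 °C with primary antibody at 1:1000, then secondary antibody at 1:3000-1:5000 for 1 h, and detected by ECL. Band intensity was normalised to GAPDH. Results are mean ± S.E.M. from three independent experiments.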

[18] = target: T1, Epidermal growth factor receptor; test: Inhibition of C-terminal His-tagged N-terminal GST-tagged human EGFR (668 to 1210 residues) expressed in baculovirus infected Sf9 cells after 30 mins in presence of gamma-[32p-ATP] binding assay
A549 [19] = test: Cell cycle arrest in human A549 cells assessed as accumulation at S phase at 4 uM after 24 hrs by RNAse A/ PI staining based flow cytometric analysis (reference value: 17.23%); format: functional; method in brief: as §2

T1 sequence (P00533 whole entry, the tested form may be a part): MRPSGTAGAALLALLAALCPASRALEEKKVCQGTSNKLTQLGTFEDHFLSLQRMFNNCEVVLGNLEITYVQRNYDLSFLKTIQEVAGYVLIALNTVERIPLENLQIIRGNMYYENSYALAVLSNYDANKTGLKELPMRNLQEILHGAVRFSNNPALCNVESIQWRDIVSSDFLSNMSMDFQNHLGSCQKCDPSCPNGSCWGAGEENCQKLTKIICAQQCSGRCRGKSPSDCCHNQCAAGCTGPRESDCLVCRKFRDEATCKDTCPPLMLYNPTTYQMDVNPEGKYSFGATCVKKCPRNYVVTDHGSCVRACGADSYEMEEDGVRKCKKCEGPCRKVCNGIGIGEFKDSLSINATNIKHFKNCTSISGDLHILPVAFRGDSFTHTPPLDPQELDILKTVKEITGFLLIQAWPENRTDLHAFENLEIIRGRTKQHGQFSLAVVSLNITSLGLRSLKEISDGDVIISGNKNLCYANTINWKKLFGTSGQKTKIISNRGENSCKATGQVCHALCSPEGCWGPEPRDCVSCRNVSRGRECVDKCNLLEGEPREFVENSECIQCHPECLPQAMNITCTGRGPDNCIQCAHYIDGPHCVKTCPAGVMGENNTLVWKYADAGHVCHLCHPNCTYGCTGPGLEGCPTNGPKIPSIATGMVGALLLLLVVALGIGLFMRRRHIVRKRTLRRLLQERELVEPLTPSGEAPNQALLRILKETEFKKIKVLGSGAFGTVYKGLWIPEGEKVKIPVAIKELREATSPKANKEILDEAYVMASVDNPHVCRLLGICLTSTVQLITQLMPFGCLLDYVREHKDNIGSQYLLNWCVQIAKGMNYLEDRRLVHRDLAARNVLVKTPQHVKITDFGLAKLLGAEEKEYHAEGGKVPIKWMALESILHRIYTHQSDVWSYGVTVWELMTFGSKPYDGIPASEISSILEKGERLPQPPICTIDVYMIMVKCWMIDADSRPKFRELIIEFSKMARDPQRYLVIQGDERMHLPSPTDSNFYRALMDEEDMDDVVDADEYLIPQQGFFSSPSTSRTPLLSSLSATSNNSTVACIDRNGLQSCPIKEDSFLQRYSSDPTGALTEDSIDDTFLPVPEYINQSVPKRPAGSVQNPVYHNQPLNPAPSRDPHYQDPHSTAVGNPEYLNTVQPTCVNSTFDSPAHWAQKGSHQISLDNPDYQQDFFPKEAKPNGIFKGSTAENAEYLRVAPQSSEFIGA

With `CC(C)=CC[C@@H](OC(=O)/C=C\C(=O)c1ccc(F)cc1)C1=CC(=O)c2c(O)ccc(O)c2C1=O` the Activity (A549 [1]) was 30.5%, the Activity (A549 [2]) was 42.6% and the Activity (A549 [3]) was 67.8%. It also gave an Activity (A549 [4]) of 4.16%, an Activity (A549 [5]) of 3.72% and an Activity (A549 [6]) of 0.175%. It also gave an Activity (A549 [7]) of 10.6%, an Activity (A549 [8]) of 4.62% and a Ratio IC50 [9] of 6. For the same compound, the pIC50 (HeLa) was 5.10, the Activity (A549 [10]) was 33.01% and the Activity (A549 [11]) was 61.67%. For the same compound, the Activity (A549 [12]) was “Active”, the Activity (A549 [13]) was 15.4% and the Activity (A549 [14]) was “Active”. The viability at 12 µM (A549 [15]) was 15.1%, the Activity [16] was “Non-Toxic” and the Activity (A549 [17]) was “Active”. The pIC50 [18] was 7.64 and the Activity (A549 [19]) was 19.8%.
